# In ChEMBL document CHEMBL1150169, “Fatty acid synthase inhibitors from plants: isolation, structure elucidation, and SAR studies” (J Nat Prod, 2002):
# Key:
# [1] = Inhibition of Saccharomyces cerevisiae fatty acid synthase
# In short: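 Yeast FAS semipurified by 50% ammonium sulfate precipitation of lysate (pH 6.6 phosphate, EDTA, DTT, protease inhibitors), dialyzed, and diluted to 250 mOD/min/mL. Samples preincubated with enzyme 30 min at room temperature, then mixed 1:1 with mix of 1 mM malonyl CoA and NADPH, 40 µM acetyl CoA, and 2 mM DTT. A340 read kinetically; rate over initial 2 min. IC50 from dose-response curves.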
# Candida albicans = assay: Antifungal activity against Candida albicans ATCC 90028; type: functional, organism-based
# Cryptococcus neoformans = assay: Antifungal activity against Cryptococcus neoformans ATCC 90113; type: functional, organism-based
SMILES,IC50 [1],IC50 (Candida albicans),IC50 (Cryptococcus neoformans)
C[C@H]1[C@H](C)CC[C@]2(C(=O)O)CC[C@]3(C)C(=CC[C@@H]4[C@@]5(C)CC[C@H](O)C(C)(C)[C@@H]5CC[C@]43C)[C@H]12 [URSOLIC ACID],38 µg/mL,> 50 µg/mL,> 50 µg/mL
O=c1c(O)c(-c2ccc(O)c(O)c2)oc2cc(O)cc(O)c12 [QUERCETIN],12 µg/mL,> 50 µg/mL,> 50 µg/mL
C/C=C/C/C=C/CCC(=O)[C@H]1O[C@H]1C(N)=O [CERULENIN],0.15 µg/mL,0.4 µg/mL,0.15 µg/mL
COc1c(O[C@@H]2O[C@H](CO)[C@@H](O)[C@H](O)[C@H]2O)cc2c(=O)oc3c4c(cc5c(=O)oc1c2c35)OCO4 [NYSSOSIDE],> 50 µg/mL,> 50 µg/mL,> 50 µg/mL
O=C1C[C@@H](c2ccc(O)cc2)Oc2cc(O)cc(O)c21 [NARINGENIN],> 50 µg/mL,> 50 µg/mL,> 50 µg/mL
CC1(C)CC[C@]2(C(=O)O)CC[C@]3(C)C(=CC[C@@H]4[C@@]5(C)C[C@@H](O)[C@H](O)[C@@](C)(CO)[C@@H]5[C@H](O)C[C@]43C)[C@@H]2C1 [TERMINOLIC ACID],> 50 µg/mL,> 50 µg/mL,> 50 µg/mL
C[C@@H]1O[C@@H](OC[C@H]2O[C@@H](Oc3c(-c4ccc(O)c(O)c4)oc4cc(O)cc(O)c4c3=O)[C@H](O)[C@@H](O)[C@@H]2O)[C@H](O)[C@H](O)[C@H]1O [RUTIN],> 50 µg/mL,> 50 µg/mL,30 µg/mL
O=C1c2c(O)cc(O)cc2OC1(O)Cc1cc(O)c(O)c(O)c1 (stereo not drawn) [AMARANOL A],> 50 µg/mL,> 50 µg/mL,> 50 µg/mL
C=C(C)C(O)Cc1c(O)ccc(C(=O)/C=C/c2ccc(O)cc2)c1O (stereo not drawn),46 µg/mL,20 µg/mL,50 µg/mL
O=C1c2c(O)cc(O)c(C3C(=O)c4c(O)cc(O)cc4OC3c3ccc(O)cc3)c2OC(c2ccc(O)c(O)c2)C1O (stereo not drawn),23 µg/mL,> 50 µg/mL,> 50 µg/mL
O=C(OC[C@H]1O[C@@H](OC(=O)c2cc(O)c(O)c(O)c2)[C@H](OC(=O)c2cc(O)c(O)c(O)c2)[C@@H](OC(=O)c2cc(O)c(O)c(O)c2)[C@@H]1OC(=O)c1cc(O)c(O)c(O)c1)c1cc(O)c(O)c(O)c1 [PENTAGALLOYL GLUCOSE],2.8 µg/mL,> 50 µg/mL,> 50 µg/mL
C=C(C)[C@@H]1CC[C@]2(C(=O)O)CC[C@]3(C)[C@H](CC[C@@H]4[C@@]5(C)CC[C@H](O)C(C)(C)[C@@H]5CC[C@]43C)[C@@H]12 [BETULINIC ACID],> 50 µg/mL,> 50 µg/mL,> 50 µg/mL
O=C(O)C[C@@H]1C(=O)O[C@H]2[C@@H]3OC(=O)c4cc(O)c(O)c(O)c4-c4c(cc(O)c(O)c4O)C(=O)OC[C@H]2O[C@@H](OC(=O)c2cc(O)c(O)c(O)c2)[C@@H]3OC(=O)c2cc(O)c(O)c3c2[C@H]1[C@H](O)C(=O)O3 [CHEBULAGIC ACID],> 50 µg/mL,> 50 µg/mL,> 50 µg/mL
COc1c(O)cc(CC2(O)Oc3cc(O)cc(O)c3C2=O)cc1O (stereo not drawn) [AMARONOL B],> 50 µg/mL,> 50 µg/mL,> 50 µg/mL
O=C(O)C[C@H]1C(=O)O[C@H]2[C@H](OC(=O)c3cc(O)c(O)c(O)c3)[C@@H](OC(=O)c3cc(O)c(O)c4c3[C@H]1[C@H](O)C(=O)O4)[C@H](OC(=O)c1cc(O)c(O)c(O)c1)O[C@@H]2COC(=O)c1cc(O)c(O)c(O)c1 [CHEBULINIC ACID],> 50 µg/mL,> 50 µg/mL,> 50 µg/mL
CC1(C)CC[C@]2(C(=O)O)CC[C@]3(C)C(=CC[C@@H]4[C@@]5(C)C[C@@H](O)[C@H](O)[C@@](C)(CO)[C@@H]5CC[C@]43C)[C@@H]2C1 [ARJUNOLIC ACID],27.5 µg/mL,> 50 µg/mL,20 µg/mL
COc1cc(O)c(C(=O)CCc2ccccc2)c(O)c1,> 50 µg/mL,> 50 µg/mL,> 50 µg/mL
CC(C)=CCc1c(O)ccc(C(=O)/C=C/c2ccc(O)cc2)c1O [ISOBAVACHALCONE],> 50 µg/mL,2 µg/mL,45 µg/mL
COc1cc2c(=O)oc3c(OC)c(O[C@@H]4O[C@H](CO)[C@@H](O)[C@H](O)[C@H]4O)cc4c(=O)oc(c1OC)c2c34,> 50 µg/mL,> 50 µg/mL,> 50 µg/mL
CC1(C)CC[C@]2(C(=O)O)CC[C@]3(C)C(=CC[C@@H]4[C@@]5(C)C[C@@H](O)[C@H](O)[C@@](C)(COC(=O)c6cc(O)c(O)c(O)c6)[C@@H]5[C@H](O)C[C@]43C)[C@@H]2C1,> 50 µg/mL,> 50 µg/mL,> 50 µg/mL
C[C@@H]1O[C@@H](Oc2cc3c(=O)oc4c(O)c(O)cc5c(=O)oc(c2O)c3c45)[C@H](O)[C@H](O)[C@H]1O [ESCHWEILENOL C],7.5 µg/mL,> 50 µg/mL,> 50 µg/mL

# Further lines, results first:
IC50 [1],IC50 (Candida albicans),IC50 (Cryptococcus neoformans),SMILES
25 µg/mL,> 50 µg/mL,> 50 µg/mL,COc1cc(O)c2c(=O)cc(-c3ccc(O)cc3)oc2c1-c1cc(-c2cc(=O)c3c(O)cc(O)cc3o2)ccc1O [SOTETSUFLAVONE]
> 50 µg/mL,> 50 µg/mL,> 50 µg/mL,O=c1cc(-c2ccccc2)oc2c(Br)cc(Br)cc12
> 50 µg/mL,> 50 µg/mL,> 50 µg/mL,O=C1CC(c2ccccc2)Oc2ccccc21 (stereo not drawn) [FLAVANONE]
> 50 µg/mL,> 50 µg/mL,> 50 µg/mL,Cc1c(-c2ccccc2)oc2c(C(=O)O)cccc2c1=O
> 50 µg/mL,> 50 µg/mL,> 50 µg/mL,COc1cc2oc(-c3ccccc3)cc(=O)c2c(OC)c1OC [BAICALEIN TRIMETHYL ETHER]
50 µg/mL,> 50 µg/mL,> 50 µg/mL,COc1ccc(-c2coc3cc(O)c(O)cc3c2=O)cc1 [FORMONETIN]
50 µg/mL,> 50 µg/mL,> 50 µg/mL,O=c1c(O)c(-c2ccc(O)cc2)oc2cc(O)cc(O)c12 [KAEMPFEROL]
2.3 µg/mL,> 50 µg/mL,> 50 µg/mL,O=Cc1cc(-c2coc3cc(O)cc(O)c3c2=O)ccc1O
> 50 µg/mL,> 50 µg/mL,> 50 µg/mL,Cc1ccc2oc(-c3ccc(Cl)cc3)cc(=O)c2c1
> 50 µg/mL,> 50 µg/mL,> 50 µg/mL,Oc1cc(O)c2c(c1)O[C@H](c1ccc(O)c(O)c1)[C@H](O)C2 [(-)-EPICATECHIN]
7 µg/mL,> 50 µg/mL,> 50 µg/mL,O=c1cc(-c2ccc(O)c(-c3c(O)cc(O)c4c(=O)cc(-c5ccc(O)cc5)oc34)c2)oc2cc(O)cc(O)c12 [AMENTOFLAVONE]
> 50 µg/mL,> 50 µg/mL,> 50 µg/mL,COc1cc(-c2cc(=O)c3c(O)c(OC)c(OC)c(OC)c3o2)cc(OC)c1OC [GARDENIN]
> 50 µg/mL,> 50 µg/mL,> 50 µg/mL,O=C1c2c(O)cc(O)cc2OC(c2ccc(O)cc2O)C1O (stereo not drawn)
> 50 µg/mL,> 50 µg/mL,> 50 µg/mL,Cc1cc2oc(-c3ccccc3)cc(=O)c2cc1Cl
> 50 µg/mL,> 50 µg/mL,> 50 µg/mL,COc1ccc(-c2coc3cc(O)cc(O)c3c2=O)cc1 [BIOCHANIN]
49 µg/mL,> 50 µg/mL,> 50 µg/mL,COc1ccc(-c2cc(=O)c3c(O)cc(O)cc3o2)cc1-c1c(OC)cc(O)c2c(=O)cc(-c3ccc(O)cc3)oc12
25 µg/mL,6 µg/mL,> 50 µg/mL,O=c1cc(-c2ccccc2)oc2cc(O)c(O)c(O)c12 [BAICALEIN]
> 50 µg/mL,> 50 µg/mL,> 50 µg/mL,C=C(C)C(O)Cc1cc(-c2coc3cc(O)cc(O)c3c2=O)ccc1O (stereo not drawn)
> 50 µg/mL,> 50 µg/mL,> 50 µg/mL,O=c1c(-c2ccc(O)c(O)c2)coc2cc(O)cc(O)c12 [OROBOL]
> 50 µg/mL,> 50 µg/mL,> 50 µg/mL,O=c1cc(-c2ccc(Cl)cc2)oc2ccc(Br)cc12
15 µg/mL,> 50 µg/mL,> 50 µg/mL,O=c1c(O)c(-c2cc(O)c(O)c(O)c2)oc2cc(O)cc(O)c12 [MYRICETIN]
30 µg/mL,> 50 µg/mL,> 50 µg/mL,O=C1c2c(O)cc(O)cc2OC(c2ccc(O)cc2)C1c1c(O)cc(O)c2c(=O)cc(-c3ccc(O)c(O)c3)oc12 (stereo not drawn)
> 50 µg/mL,> 50 µg/mL,> 50 µg/mL,O=C(O)[C@H]1O[C@@H](Oc2cc3oc(-c4ccccc4)cc(=O)c3c(O)c2O)[C@H](O)[C@@H](O)[C@@H]1O [BAICALIN]
> 50 µg/mL,> 50 µg/mL,> 50 µg/mL,O=c1c(-c2ccc(O)cc2)coc2cc(O)cc(O)c12 [GENISTEIN]
> 50 µg/mL,> 50 µg/mL,> 50 µg/mL,O=c1c(O)c(-c2ccccc2)oc2cc(O)cc(O)c12 [GALANGIN]
20 µg/mL,> 50 µg/mL,5.5 µg/mL,O=c1oc2c(O)c(O)cc3c(=O)oc4c(O)c(O)cc1c4c23 [ELLAGIC ACID]
> 50 µg/mL,> 50 µg/mL,> 50 µg/mL,CC1(C)C=Cc2c(cc3occ(-c4ccc(O)cc4)c(=O)c3c2O)O1 [ALPINUMISOFLAVONE]
50 µg/mL,> 50 µg/mL,> 50 µg/mL,O=c1c(-c2ccc(O)cc2)coc2cc(O)c(O)cc12
37.5 µg/mL,> 50 µg/mL,20 µg/mL,O=c1cc(-c2ccc(O)cc2)oc2cc(O)cc(O)c12 [APIGENIN]
> 50 µg/mL,> 50 µg/mL,> 50 µg/mL,O=c1cc(-c2ccc(Cl)cc2)oc2c(Br)cc(Br)cc12
